Laboratory results published in ChEMBL document CHEMBL4513216, “Probing the Open Global Health Chemical Diversity Library for Multistage-Active Starting Points for Next-Generation Antimalarials” (ACS Infect Dis, 2020).

Experiment: Toxicity liver stage against HepG2, at 10uM
Type: cell-based
Design: test concentration 10 uM, cell line HepG2-A16-CD81EGFP
Details: human, HepG2-A16-CD81EGFP cells; read-out: INHIBITION
In short: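 Uninfected HepG2-A16-CD81EGFP cells, 3 × 10^3 per well, 1536-well, plated on prespotted compound at 10 μM final, parasite-free screening media added to match infected plates; puromycin 10 μM positive, DMSO 0.5% negative; run in parallel with 48 h PbLuc assay at 37 °C, 5% CO2; viability by CellTiter-Glo luminescence, normalized to controls.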

SMILES | cytotoxicity at 10 µM [%]
CC(C)(C)c1coc([C@@H]2COCCN2CC2CC2)n1 | -10.1
O=C1CN(C(=O)C2CCCCC2)CC(O)CN1Cc1ccco1 (stereo unspecified) | -2.67
O=C(NCCc1c[nH]cn1)c1n[nH]c2c1CCC2 | 1.67
COc1ccc(-n2ncc3c2NC(=O)CSC3CC(C)C)cc1 (stereo unspecified) | -0.418
O=C(C1=NN(Cc2ccccc2)c2ccccc2S1(=O)=O)N1CCCC1 | -4.65
CS(=O)(=O)N1CCN(c2cnnc(N3CCCC3)c2)CC1 | 2.24
O=C(NCc1ccc(F)cc1)C1CCCN(c2ccc3nncn3n2)C1 (stereo unspecified) | -4.46
COc1ccc(C(=O)NCC(c2cccn2C)N2CCCC2)c(OC)c1 (stereo unspecified) | 1.31
CC(C)n1[nH]c(=O)c2c1NC(=O)CC2c1cccc(OC(F)F)c1 (stereo unspecified) | 16
CO[C@@H]1CC[C@H]2[C@H]1OCCN2C(=O)c1ccc(C)o1 | 3.68
O=C(c1n[nH]cc1Cl)N1CCSCC1 | 4.51
Cc1nn(C)c2c(=O)n(Cc3ccc(F)cc3)nnc12 | 3.41
Cc1cc(C)cc(N2CC(c3nnc(N)s3)CC2=O)c1 (stereo unspecified) | 4.29
CC1CCN(C(=O)c2ccn(COc3ccc(F)cc3)n2)CC1 | -9.38
Cc1cc(-c2cnc(N(C)C)nc2C2CCCCN2C(=O)C2CC2)on1 (stereo unspecified) | 0.095
CCc1nnc(Nc2cc(C)nc(C3CCN(c4ncccn4)C3)n2)s1 (stereo unspecified) | 3.07
Fc1cccc(CN2CCC(c3noc(-c4cnccn4)n3)CC2)c1F | -1.37
NC(=O)CN1CCC(c2cccc(Oc3ccccc3)n2)CC1 | -4.72
O=C1CCCN1CCCC(=O)N1CCCC(c2ccn[nH]2)C1 (stereo unspecified) | -22.8
CNC(=O)c1cn[nH]c1C1CCN(Cc2ccccc2F)C1 (stereo unspecified) | -30.8
CCn1cc(S(=O)(=O)NC2(CN3CCOCC3)CCCCC2)c(C)n1 | 1.88
Cc1ccc2c(c1)CN(C(=O)c1cccs1)C(CN(C)C)CO2 (stereo unspecified) | -16.5
COc1ccccc1-c1cc(C(=O)N(C)C)nc2c1cnn2C | 7.83

SMILES | cytotoxicity at 10 µM [%]
CN(C)c1ncccc1C(=O)N1CCc2c(ncn2C2CC2)C1 | 1.28
Clc1ccc(C(CNCc2ccncc2)n2cccn2)cc1 (stereo unspecified) | 6.73
COc1cc(C#N)ccc1OCCN1CCC(n2ccnc2)CC1 | 2.75
Cc1ccccc1C(C)NC(=O)Cc1c(C)nc2cc(=O)[nH]n2c1C (stereo unspecified) | 10.8
O=C(c1c[nH]nn1)N1CCN(C(c2ccccc2)C(F)(F)F)CC1 (stereo unspecified) | 8.92
CCCOc1ccc(CCC(=O)Nc2nonc2C)cc1 | -7.24
Cc1cccc(NC(=O)CCC(=O)NCC(=O)c2ccccc2F)c1 | -6.56
Cc1nn(C)c(C)c1C1CCCN1C(=O)c1cc(C(N)=O)cs1 (stereo unspecified) | -2.53
Cc1cnn(C2CN(Cc3nc4cc(Cl)ccc4n3C)C2)c1 | -1.16
Cn1cc(C(C)(O)CNc2ccc(Cl)c(C#N)n2)cn1 (stereo unspecified) | 3.97
Cc1c(-c2ccncc2)n[nH]c1NC(=O)CCOC(C)C | 6.58
CC(C)(C)OC(=O)NCC(=O)NCc1ccc(Cl)s1 | -11.3
CC(Cc1ccccc1Br)NC(=O)CCS(C)(=O)=O (stereo unspecified) | -4.44
O=C(CCC(=O)N1CCOCC1)NCc1cccnc1-n1cccn1 | -3.65
Cc1ccccc1CNC(Cn1cncn1)c1ccccc1 (stereo unspecified) | -1.45
COCc1nc(C)cc(Nc2ccc3c(c2)CC(=O)N3)n1 | 1.41
O=C(c1ccc(-n2cncn2)cc1)N1CCN(c2cnccn2)CC1 | 2.45
N#Cc1cn(CCCN2CCc3ccccc3C2)c(=O)[nH]c1=O | 2.72
CCN(CC(=O)Nc1cc(Cl)ccc1C)C(=O)c1ccncc1 | -1.73
Cc1cc(C)c(CNC(=O)C(C)Oc2ccccc2F)c(=O)[nH]1 (stereo unspecified) | 6.99
O=C(Nc1ccc(N2CCCCC2)nc1)N1CCc2sccc2C1 | -7.98
CCn1c(C)cc(C(=O)N2CCCC(n3ccnc3C)C2)c1C (stereo unspecified) | -1.51
CNC(=O)c1cccc(CCNc2ncc(Br)cn2)c1 | 9.5

SMILES | cytotoxicity at 10 µM [%]
CCc1ccc(C(=O)N2CCCC2c2c(C)nn(C)c2OC)o1 (stereo unspecified) | 6.16
O=C1C(Nc2ncccn2)CCN1c1ccccc1OC(F)F (stereo unspecified) | 2.88
CCN(C(=O)c1ccc(-c2ccccc2)nc1C)C1CC(=O)NC1=O (stereo unspecified) | -4.18
Cn1cc(C(C)(O)CNC(=O)c2cc(Br)cn2C)cn1 (stereo unspecified) | -51.1
COCC(=O)N1CCN(Cc2cc(F)cc(Br)c2)CC1 | 15.8
NC(=O)c1ccc(C(=O)N(Cc2ccc(O)cc2)CC2CC2)cc1 | 8.19
CCC(CNS(C)(=O)=O)Oc1ccccc1F (stereo unspecified) | -6
CCCc1nnnn1CC(=O)NCc1cccc(C)c1 | -3.94
Cn1cc(NC(=O)c2cccc3cccnc23)ccc1=O | -4.83
c1cnn(CCNCc2ccc(N3CCCCC3)cc2)c1 | -10.1
COCCC1(CNC(=O)NCC2CCCN(C)C2)CCC1 (stereo unspecified) | -1.11
Cc1ccccc1CN(CC(=O)O)C(=O)COCC1CC1 | -1.92
CCS(=O)(=O)NCC(=O)Nc1cc(CC(C)(C)C)n[nH]1 | 5.01
Cc1n[nH]c(C2CN(CC(=O)NCc3ccco3)CCO2)n1 (stereo unspecified) | 23
COc1cccc(N2CC3(CCN(C(=O)NC(C)C)C3)CC2=O)c1 (stereo unspecified) | 3.52
CC(C)CCCC1CN(C(=O)c2cnc[nH]2)CCO1 (stereo unspecified) | 2.83
Cc1nc[nH]c1C(=O)N1CCC2(CN(C)C(=O)O2)C1 (stereo unspecified) | 2.99
COCCn1ccnc1C1CCN(Cc2ccccc2C#N)CC1 | -10.2
CC(C)n1ccnc1C1CCN(C(=O)c2ccccc2N(C)C)CC1 | 4.67
Cc1ccnn1CCN1CCCC2(CCC(=O)N(C3CCCC3)C2)C1 (stereo unspecified) | 5.93
Cc1ccc(CN2CC[C@@H](NC(=O)c3cccnc3)[C@H](O)C2)s1 | -2.68
CNc1ncccc1C(=O)N1CCN(Cc2ccc(C)cc2)C(=O)C1C (stereo unspecified) | 5.67
O=C(Cn1ccnc1)N1CCC(n2cc(-c3cccc(Cl)c3)nn2)CC1 | -23.4

SMILES | cytotoxicity at 10 µM [%]
CCCn1nc(C)c(CNC(=O)C2COc3ccc(OC)cc3C2)c1C (stereo unspecified) | -7.79
C=Cc1cccc(CN2C[C@@H](CN(C)CC)[C@@H](CO)C2)c1 | -6.63
COc1ccc(-c2ccnc(N)c2)c(OC)c1 | 17.6
CN(C)C(=O)N1CCN(CCCc2ccccc2)[C@H]2CS(=O)(=O)C[C@H]21 | -5.18
O=C(O)c1ccc(C2CCCN(Cc3ccc(-c4cc[nH]n4)o3)C2)cc1 (stereo unspecified) | -2.43
CN1CCN(Cc2nnc(C3CCN(C4CCCCC4)CC3)n2C)CC1 | 3.18
CSCCc1n[nH]c2c1CN(S(=O)(=O)c1cn(C)c(C)n1)CC2 | 8.58
Cc1nccc(N[C@H]2CN(CC(C)(C)N3CCOCC3)C[C@@H]2C2CC2)n1 | 3.03
CCNC(=O)[C@@H]1C[C@@H](NC(=O)Cc2cc(C)no2)CN1Cc1ccsc1 | 5.62
CCNC(=O)c1ccc(N2CCCC(c3nccn3C(C)C)C2)nc1 (stereo unspecified) | -8.39
Cc1cc(NCc2cccnc2)n2nc(C)cc2n1 | -0.719
CCN1CC(C(=O)N(C)Cc2ccon2)CC1=O (stereo unspecified) | 7.08
CN(CCO)Cc1nnc(C2CCN(C(=O)c3cccnc3)CC2)n1C | 11.4
COc1cccc2c1OCC(C(=O)N1CCN(S(C)(=O)=O)CC1)C2 (stereo unspecified) | -7.23
CC[C@@]1(O)CCN(C(=O)c2ccsc2)C[C@H]1O | -9.35
O=C(NCC1CCOC1)c1csc(-c2ccccc2)n1 (stereo unspecified) | -0.755
Cc1noc(NC(=O)c2ccccc2)n1 | -0.269
CN(Cc1ccco1)C(=O)Nc1cccnc1N1CCCC1 | -5.3
Cc1cc(C)n(CC2CN(CCOc3ccccc3C#N)CCO2)n1 (stereo unspecified) | -3.71
Cc1ccc(N(CCC#N)C(=O)CN2CCCC2c2ccsc2)cc1C (stereo unspecified) | -11.2
CC(C)c1noc(CCCC(=O)N2CCN(S(C)(=O)=O)CC2)n1 | -15.7
COc1c(C2CCCN2Cc2cccc(C(N)=O)c2)c(C)nn1C (stereo unspecified) | -8.18
Cc1cnc(CN2CCCC2c2cnn(C)c2)cn1 (stereo unspecified) | 0.35

SMILES | cytotoxicity at 10 µM [%]
O=C(CN1CCC(c2ccnn2CCO)CC1)NC1CCCC1 | -6.64
Cc1ccc(NC2CCN(C(=O)c3cc4c(s3)CCC4)CC2)nn1 | -3.48
CCc1noc(C(C)N2CCN(S(=O)(=O)N3CCCC3)CC2)n1 (stereo unspecified) | -0.252
Cc1cnn(CC(C)NCc2ccc(OCc3cscn3)cc2)c1 (stereo unspecified) | -9.35
Cc1cc(C)n(CC2CCCCN2C(=O)c2ccc(C(N)=O)cc2)n1 (stereo unspecified) | 3.09
CN(C)c1ccc(CNC(=O)NCCc2cn3ccccc3n2)cn1 | -3.06
Cc1nc(C)n(C2CCCN(C(=O)c3sccc3C3CC3)C2)n1 (stereo unspecified) | -9.68
Cc1cc(C)n(C2CCCN(C(=O)CCNS(C)(=O)=O)C2)n1 (stereo unspecified) | 6.62
Cc1ccc(-c2ncc(C(=O)NCCNC(=O)C(C)C)s2)c(C)c1 | -6.53
NC(=O)c1cc(NC(=O)NCCc2cc(F)cc(F)c2)ccc1F | -9.58
Cn1ccc(CN2CCC(CO)CC2)cc1=O | 5.1
CC(C)C(=O)N1CCc2c(CN(C)Cc3ccco3)cncc2C1 | -5.69
O=C([C@H]1CC[C@@H]2[C@@H](CCN2Cc2ccc(F)cc2)O1)N1CCCO1 | 3.74
CN(C)C(=O)COC[C@]12COC[C@H]1CN(CC1CCC1)C2 | -6.07
O=C(NCCc1ccncc1)[C@H]1CC[C@@H]2[C@@H](CCN2CC2CC2)O1 | 0.545
CC(C)NC(=O)N1CCc2onc(C(=O)Nc3cccnc3)c2C1 | 4.32
Fc1ccc(CN2CCC3(CCCN(c4nncs4)C3)C2)cc1 (stereo unspecified) | -141
CCS(=O)(=O)N1CCC2(CC1)CC[C@@]1(C(=O)N(C)C)CN(C)C[C@@H]21 | 10.4
Cc1ccc(CNC2CCCc3c2cnn3C)s1 (stereo unspecified) | -0.987
